Screening results from PubChem.
E-sel inducer: E-selectin induction on HUVECs. HUVEC E-selectin immunofluorescence imaging; normalized: neutral wells 0, TNF-alpha wells 100. activation, % at 7.58 µM. 260,000 compounds, 0.37% hits. AID 686992;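 active = mean E-selectin-positive cell signal at least 10% of the positive control, reached in at least 60% of replicates, without over 20% cell loss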
Target sequence (P16581 whole entry, looked up): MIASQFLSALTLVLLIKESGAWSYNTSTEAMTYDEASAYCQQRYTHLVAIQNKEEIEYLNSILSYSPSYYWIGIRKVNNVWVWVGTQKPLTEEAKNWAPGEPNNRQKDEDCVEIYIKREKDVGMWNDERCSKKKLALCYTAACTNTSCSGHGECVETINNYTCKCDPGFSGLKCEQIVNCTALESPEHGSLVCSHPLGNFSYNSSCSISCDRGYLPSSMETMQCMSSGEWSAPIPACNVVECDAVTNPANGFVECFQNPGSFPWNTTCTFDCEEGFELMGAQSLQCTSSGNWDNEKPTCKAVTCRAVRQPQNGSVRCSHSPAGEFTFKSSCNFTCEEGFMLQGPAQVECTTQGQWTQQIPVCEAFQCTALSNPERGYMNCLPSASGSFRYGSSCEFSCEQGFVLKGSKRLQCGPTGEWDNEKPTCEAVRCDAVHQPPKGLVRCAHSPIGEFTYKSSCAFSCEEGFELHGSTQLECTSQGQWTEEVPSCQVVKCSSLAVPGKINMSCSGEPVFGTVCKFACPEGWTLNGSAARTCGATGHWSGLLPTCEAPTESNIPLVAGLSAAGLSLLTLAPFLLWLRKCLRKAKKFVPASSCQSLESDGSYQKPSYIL
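Read-out basis: % PE-positive cells; Test system: HUVEC primary endothelial cells; Technique: immunofluorescence imaging; Dosing: single-point compound dose.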
EWS-Fli block: blocks EWS/Fli oncoprotein-driven transcription | A673 NR0B1-luciferase reporter, viability-normalised | inhibition, % at 12.6 µM | 350,000 compounds, 0.67% hits | AID 651661;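 active = mean inhibition of at least 50% after viability correction, with every replicate also passing that limit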;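 note: firefly luciferase signal divided by Alamar Blue viability fluorescence both relative to DMSO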
LGR2 inh: blocks bursicon-induced cAMP signaling via Drosophila LGR2. HEK293 LGR2, CRE-luciferase, bursicon-stimulated, 4 h. inhibition, % at 9.99 µM. 380,000 compounds, 0.35% hits. AID 720647;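 active = drop in luminescence signal, shown as inhibition above about 50% in the replicate tests, limit read from the data, passing the limit was not always enough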;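 note: agonist challenge used bursicon conditioned medium at about half maximal strength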
rRNA inh HTS: inhibits bacterial ribosomal RNA function over humanized ribosomes; E. coli WT GFP vs humanized-ribosome RFP mutants, fluorescence, 24 h; active compounds read low; DMSO median 0, no signal -100; GFP signal change (wild-type ribosome), % (test concentration not listed); 350,000 compounds, 1.6% hits; AID 720706;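 active = significant combined selectivity score with lowered wild-type GFP, culture density cut under 30%, mutant RFP and density less affected; inactive = any of these conditions unmet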
Numbers without * were called inactive; · = no result given; ! = repeats disagree. A selection: hits, their analogues and other compounds. The true share with any hit is near 2.4%.

SMILES	E-sel inducer	EWS-Fli block	LGR2 inh	rRNA inh HTS
COc1cc(C)ccc1OCc1cc(C(=O)N2CCCCCC2)no1	·	·	-29	-26*
C[C@H](CO)N1C[C@H](C)[C@H](CN(C)Cc2ccncc2)Oc2ncc(C#CCN(C)C)cc2C1=O	1	-10	1	5
CC(C)NC(=O)Nc1ccc2c(c1)C(=O)N([C@H](C)CO)C[C@@H](C)[C@@H](CN(C)C(=O)Nc1ccc(F)cc1)O2	0	-17	-5	2
COc1ccc(NC(=O)c2ccc3[nH]c(C)c(C)c3c2)c(OC)c1	1	-58	-10	-15*
CC(C)(C)c1cccc(C2(O)C(=O)c3ccccc3C2=O)c1O	·	-2	-5	-38*
O=C(C1CCC1)N1CC(=O)N2[C@@H](CO)[C@@H](c3ccc(-c4ccccc4F)cc3)[C@@H]2C1	0	6	12	-4
CC1CCCN(c2ccc([N+](=O)[O-])cc2C(=O)c2ccccc2)C1 (stereo not given)	·	59*	-6	-10
O=C(/C=C/c1ccccc1Cl)c1ccccc(=O)c1O	·	·	9	·
COc1ccc(/C=N/NC(=O)c2cc(-c3ccc4c(c3)OCO4)n[nH]2)cc1OC	·	39	-15	-20*
COC(=O)c1ccc(CN2CCCC(CO)(Cc3ccccc3F)C2)cc1 (stereo not given)	0	-3	-2	-20*
Cn1cnc(S(=O)(=O)N2CCCC(c3cc(C(=O)Nc4ccc(F)c(Cl)c4)no3)C2)c1 (stereo not given)	0	-43	-35	-25*
O=C(NCCc1ccccc1)c1ccc2c(c1)S(=O)(=O)c1ccccc1C2=O	0	21	-7	-23*
CCC(CO)Oc1cc(NC(=O)c2ccc(F)cc2)c2ncn(C(C)C)c2c1 (stereo not given)	0	-7	-2	7
C/C(=N\NC(=O)c1c(Cl)c(C)nn1C)c1ccc(NC(=O)C2CCC2)cc1	-1	48	-8	-1
C[C@@H]1CN([C@H](C)CO)S(=O)(=O)c2ccc(C#CC3CCCC3)cc2O[C@H]1CN(C)C(=O)c1cccc(F)c1	-1	34	22	1
COCC#Cc1ccc2c(c1)O[C@@H](CN(C)C(=O)CC1CC1)[C@@H](C)CN([C@@H](C)CO)S2(=O)=O	0	5	0	2
CC=Cc1ccc2n(c1=O)C[C@H]1[C@H](CO)[C@@H](C(=O)Nc3ccccc3)N(CC3CC3)[C@@H]21 (mixture of isomers)	0	4	-14	-2
CCC(CC)C(=O)NCCc1cc2ccc(C)cc2[nH]c1=O	0	1	23	-14*
CC(C)NC(=O)N1Cc2cc(C(=O)NC3CCC3)nc(-c3cccc(-c4cccnc4)c3)c2[C@H]1CCO	0	-7	1	-5
O=C(Nc1ccccn1)c1ccc(C(=O)c2ccccc2)cc1	·	-82	-62	-9
CCCN(CCC)C1=CC(=[N+]2CCCC2)CC(C)(C)C1	0	14	0	-47*
COc1ccc(OC)c(/C=C/C(=O)Oc2ccc(C(C)=O)cc2)c1	·	-3	11	-24*
CS(=O)(=O)Nc1ccccc1C(=O)OCC(=O)N1CCC(c2ccccc2)=N1	·	-7	-7	-32*
O=C(Nc1ccc(N2CCOCC2)cc1)c1cc2c(s1)CCCCC2	4	-4	1	-22*
CC(=O)c1cn(CCOc2ccc(F)cc2)c2ccccc12	·	12	2	-12
O=C(N/N=C/c1cn(-c2ccccc2)nc1-c1cccnc1)c1cccnc1	2	-4	-13	3
C[C@@H]1CN([C@H](C)CO)C(=O)c2cc(NS(C)(=O)=O)ccc2O[C@@H]1CN(C)Cc1ccc(C(F)(F)F)cc1	110*	1	34	-2
COC(=O)c1cn(CCNC(=O)[C@@H](NS(=O)(=O)c2ccc(C)cc2)C(C)C)nn1	·	-5	·	·
CC(=O)N(c1ccccc1C)S(=O)(=O)c1ccc(Cl)cc1	·	2	2	-23
